From paper PMC4021529 (British Journal of Cancer, 2014)
Entries after “also recorded” stand apart in the source; their conditions may differ. Marks after values point to notes of the source that are not given here.

Key:
Format in all cases: in vivo, human
advanced solid tumours = assay: Objective tumour response; details: for median PFS: all dose groups
Outline: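 Patients with advanced solid tumours at two Taiwanese sites. Test compound given as a 2-h IV infusion on day 1 (schedule A) or days 1 and 8 (schedule B), every 3 weeks. CT or MRI at baseline and at the end of every other course, assessed by RECIST 1.0. PFS estimated by Kaplan–Meier.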

[1] = QTcF interval, triplicate 12-lead ECG; details: for maximal mean change (±s.d.) from baseline in QTcF: 2 h post-administration, first two courses
Plasma pharmacokinetics = details: for clearance / AUC(0-inf) / MRT / Vd: human, plasma, iv; for AUC0–∞,norm / Cmax,norm / AUC0–168,norm: gMean, dose normalised
Adverse events = assay: Adverse events
[2] = schedule A, 100 mg (n=3), first 2-h i.v. infusion
[3] = schedule A, 200 mg (n=3), first 2-h i.v. infusion
[4] = schedule A, 250 mg (n=5), first 2-h i.v. infusion
[5] = schedule A, 300 mg (n=16), first 2-h i.v. infusion
[6] = schedule A, 100 mg (n=3), irrespective of relatedness
[7] = schedule A, 250 mg (n=6), irrespective of relatedness
[8] = schedule A, 300 mg (n=17), irrespective of relatedness

Compound: CC[C@@H]1C(=O)N(C)c2cnc(Nc3ccc(C(=O)N[C@H]4CC[C@H](N5CCN(CC6CC6)CC5)CC4)cc3OC)nc2N1C(C)C [volasertib]
- partial responses in the study (advanced solid tumours; 59 treated patients, both schedules): two pre-treated patients; also recorded: Two partial responses
- duration of stable disease, individual patient (advanced solid tumours; bladder urothelial cancer with lymph node metastasis, 50 mg schedule B): > 8 months
- patients with stable disease as best overall response (advanced solid tumours; overall, both schedules): 26 (44.1%) patients (%)
- patients with stable disease as best overall response (advanced solid tumours; schedule A): 14 (43.8%) patients (%)
- median PFS (advanced solid tumours; schedule A): 49 days
- patients with stable disease as best overall response (advanced solid tumours; schedule B): 12 (44.4%) patients (%)
- median PFS (advanced solid tumours; schedule B): 56 days
- best response of individual patient (advanced solid tumours; ureteral urothelial carcinoma (wild-type FGFR3), 350 mg schedule A, two courses): partial response
- QTcF at 8-h post-dose assessment ([1]; first course): returned to baseline levels
- clinically relevant cardiac AEs related to a prolonged QT interval ([1]; in vivo): No related clinically relevant cardiac AEs
- maximal mean change (±s.d.) from baseline in QTcF ([1]; schedule A, 300 mg): 21.0 (±10.6) ms
- maximal mean change (±s.d.) from baseline in QTcF ([1]; schedule B, 150 mg): 14.9 (±11.7) ms
- apparent terminal half-life (t1/2) (Plasma pharmacokinetics; 2-h i.v. infusion, summary across doses): 135 h
- clearance (Plasma pharmacokinetics): > 770 mL/min
- AUC(0-inf) (Plasma pharmacokinetics; 100 mg): 2.14 µg·h/mL
- MRT (Plasma pharmacokinetics; 100 mg): 163 h
- Vd (Plasma pharmacokinetics; 100 mg): 7600 L
- clearance (Plasma pharmacokinetics; 100 mg): 780 mL/min
- AUC(0-inf) (Plasma pharmacokinetics; 200 mg): 3.28 µg·h/mL
- MRT (Plasma pharmacokinetics; 200 mg): 98.2 h
- Vd (Plasma pharmacokinetics; 200 mg): 5980 L
- clearance (Plasma pharmacokinetics; 200 mg): 1020 mL/min
- AUC(0-inf) (Plasma pharmacokinetics; 250 mg): 6.14 µg·h/mL
- MRT (Plasma pharmacokinetics; 250 mg): 109 h
- Vd (Plasma pharmacokinetics; 250 mg): 4440 L
- clearance (Plasma pharmacokinetics; 250 mg): 679 mL/min
- AUC(0-inf) (Plasma pharmacokinetics; 300 mg): 6.26 µg·h/mL
- MRT (Plasma pharmacokinetics; 300 mg): 103 h
- Vd (Plasma pharmacokinetics; 300 mg): 4920 L
- clearance (Plasma pharmacokinetics; 300 mg): 798 mL/min
- AUC(0-inf) (Plasma pharmacokinetics; 350 mg): 9.79 µg·h/mL
- MRT (Plasma pharmacokinetics; 350 mg): 93 h
- Vd (Plasma pharmacokinetics; 350 mg): 3320 L
- clearance (Plasma pharmacokinetics; 350 mg): 596 mL/min
- elimination route (Plasma pharmacokinetics; low exposures of main metabolite, data not shown): primarily eliminated unchanged
- AUC0–∞,norm (Plasma pharmacokinetics; [2]): 21.4 ng·h/mL/mg
- Cmax,norm (Plasma pharmacokinetics; [2]): 1.86 ng/mL/mg
- AUC0–∞,norm (Plasma pharmacokinetics; [3]): 16.4 ng·h/mL/mg
- Cmax,norm (Plasma pharmacokinetics; [3]): 2.70 ng/mL/mg
- AUC0–∞,norm (Plasma pharmacokinetics; [4]): 24.6 ng·h/mL/mg
- Cmax,norm (Plasma pharmacokinetics; [4]): 2.16 ng/mL/mg
- AUC0–∞,norm (Plasma pharmacokinetics; [5]): 20.9 ng·h/mL/mg
- Cmax,norm (Plasma pharmacokinetics; [5]): 1.63 ng/mL/mg
- AUC0–∞,norm (Plasma pharmacokinetics; schedule A, 350 mg (n=2), first 2-h i.v. infusion): 28.0 ^a (ng h ml^−1) mg^−1
- Cmax,norm (Plasma pharmacokinetics; schedule A, 350 mg (n=3), first 2-h i.v. infusion): 1.93 ng/mL/mg
- AUC0–168,norm (Plasma pharmacokinetics; schedule B, 50 mg (n=3), first 2-h i.v. infusion): 11.8 ^b (ng h ml^−1) mg^−1
- Cmax,norm (Plasma pharmacokinetics; schedule B, 50 mg (n=4), first 2-h i.v. infusion): 2.12 ng/mL/mg
- Cmax,norm (Plasma pharmacokinetics; schedule B, 100 mg (n=3), first 2-h i.v. infusion): 2.34 ng/mL/mg
- AUC0–168 (Plasma pharmacokinetics; schedule B, 100 mg, first 2-h i.v. infusion, n=2, individual values): 1.39 µg·h/mL
- AUC0–168,norm (Plasma pharmacokinetics; schedule B, 150 mg (n=14), first 2-h i.v. infusion): 12.6 ^d (ng h ml^−1) mg^−1
- Cmax,norm (Plasma pharmacokinetics; schedule B, 150 mg (n=15), first 2-h i.v. infusion): 1.56 ng/mL/mg
- AUC0–168,norm (Plasma pharmacokinetics; schedule B, 200 mg (n=2), first 2-h i.v. infusion): 16.6 ^a (ng h ml^−1) mg^−1
- Cmax,norm (Plasma pharmacokinetics; schedule B, 200 mg (n=3), first 2-h i.v. infusion): 2.05 ng/mL/mg
- accumulation (Plasma pharmacokinetics; schedule B, administration on day 1 and day 8): No accumulation
- deaths during the study (Adverse events; all due to underlying cancer, none considered related to volasertib): three deaths
- Abdominal pain grade 3, number of patients (Adverse events; [6]): 1 n
- Anaemia grade 3, number of patients (Adverse events; [6]): 1 n
- Fatigue grade 3, number of patients (Adverse events; [6]): 1 n
- Neutropenia grade 3, number of patients (Adverse events; [6]): 1 n
- Thrombocytopenia grade 3, number of patients (Adverse events; [6]): 1 n
- Upper GI haemorrhage grade 3, number of patients (Adverse events; [6]): 1 n
- Anaemia grade 3, number of patients (Adverse events; [7]): 3 n
- Anaemia grade 4, number of patients (Adverse events; [7]): 1 n
- Hypokalaemia grade 3, number of patients (Adverse events; [7]): 1 n
- Ileus grade 3, number of patients (Adverse events; [7]): 1 n
- Leukopenia grade 4, number of patients (Adverse events; [7]): 1 n
- Neutropenia grade 4, number of patients (Adverse events; [7]): 2 n
- Thrombocytopenia grade 3, number of patients (Adverse events; [7]): 1 n
- Thrombocytopenia grade 4, number of patients (Adverse events; [7]): 1 n
- Abdominal pain grade 3, number of patients (Adverse events; [8]): 2 n
- Anaemia grade 3, number of patients (Adverse events; [8]): 2 n
- Anaemia grade 4, number of patients (Adverse events; [8]): 2 n
- Fatigue grade 3, number of patients (Adverse events; [8]): 1 n
- Febrile neutropenia grade 3, number of patients (Adverse events; [8]): 1 n
- Febrile neutropenia grade 4, number of patients (Adverse events; [8]): 1 n
- Infection grade 3, number of patients (Adverse events; [8]): 1 n
- Leukopenia grade 3, number of patients (Adverse events; [8]): 7 n
- Neutropenia grade 3, number of patients (Adverse events; [8]): 5 n
- Neutropenia grade 4, number of patients (Adverse events; [8]): 5 n
- Pain grade 3, number of patients (Adverse events; [8]): 1 n
- Thrombocytopenia grade 3, number of patients (Adverse events; [8]): 7 n
